Assay [1] deals with T1, Tyrosine-protein kinase Mer (Homo sapiens) (UniProt Q12866).
T1 sequence (whole entry): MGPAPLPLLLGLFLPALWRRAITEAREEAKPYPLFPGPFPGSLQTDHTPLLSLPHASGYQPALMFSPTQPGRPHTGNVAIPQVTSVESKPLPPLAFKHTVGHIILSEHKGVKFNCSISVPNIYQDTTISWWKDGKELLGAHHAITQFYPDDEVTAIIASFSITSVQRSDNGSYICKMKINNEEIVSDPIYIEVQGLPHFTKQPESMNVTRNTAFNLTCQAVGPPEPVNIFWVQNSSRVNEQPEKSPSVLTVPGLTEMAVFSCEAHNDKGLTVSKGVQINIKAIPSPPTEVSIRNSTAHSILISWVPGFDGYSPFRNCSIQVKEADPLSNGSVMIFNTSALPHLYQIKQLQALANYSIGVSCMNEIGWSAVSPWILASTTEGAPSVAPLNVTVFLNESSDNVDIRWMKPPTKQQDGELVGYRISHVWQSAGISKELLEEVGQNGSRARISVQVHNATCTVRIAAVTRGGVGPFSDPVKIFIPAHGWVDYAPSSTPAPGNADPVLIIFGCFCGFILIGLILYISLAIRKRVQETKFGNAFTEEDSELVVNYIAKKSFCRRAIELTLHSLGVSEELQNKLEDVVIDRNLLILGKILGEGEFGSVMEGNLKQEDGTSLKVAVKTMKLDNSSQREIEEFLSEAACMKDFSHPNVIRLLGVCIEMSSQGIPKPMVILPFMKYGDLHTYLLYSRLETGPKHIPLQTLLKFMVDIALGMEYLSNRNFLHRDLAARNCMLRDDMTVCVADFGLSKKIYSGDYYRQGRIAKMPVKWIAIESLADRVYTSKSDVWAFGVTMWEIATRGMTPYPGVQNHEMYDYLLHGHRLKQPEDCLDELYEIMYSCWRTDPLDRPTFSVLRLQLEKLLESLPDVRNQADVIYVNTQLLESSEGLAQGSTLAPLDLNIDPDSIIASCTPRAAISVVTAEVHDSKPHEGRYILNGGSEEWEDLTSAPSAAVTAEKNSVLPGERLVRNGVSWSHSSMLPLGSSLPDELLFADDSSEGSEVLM
Nature of the assay: Competitive binding affinity to MERTK (unknown origin) at 10 uM in presence of ATP relative to control. The method in brief: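 In vitro ATP-site competition binding assay across a diverse panel of 128 kinases, with compound tested at a single concentration. Kinase selectivity scores (S15) were calculated from the panel profiles.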

The target in assay [2] is T2, Cyclin-dependent kinase 11A (Homo sapiens) (UniProt Q9UQ88).
T2 sequence (whole entry): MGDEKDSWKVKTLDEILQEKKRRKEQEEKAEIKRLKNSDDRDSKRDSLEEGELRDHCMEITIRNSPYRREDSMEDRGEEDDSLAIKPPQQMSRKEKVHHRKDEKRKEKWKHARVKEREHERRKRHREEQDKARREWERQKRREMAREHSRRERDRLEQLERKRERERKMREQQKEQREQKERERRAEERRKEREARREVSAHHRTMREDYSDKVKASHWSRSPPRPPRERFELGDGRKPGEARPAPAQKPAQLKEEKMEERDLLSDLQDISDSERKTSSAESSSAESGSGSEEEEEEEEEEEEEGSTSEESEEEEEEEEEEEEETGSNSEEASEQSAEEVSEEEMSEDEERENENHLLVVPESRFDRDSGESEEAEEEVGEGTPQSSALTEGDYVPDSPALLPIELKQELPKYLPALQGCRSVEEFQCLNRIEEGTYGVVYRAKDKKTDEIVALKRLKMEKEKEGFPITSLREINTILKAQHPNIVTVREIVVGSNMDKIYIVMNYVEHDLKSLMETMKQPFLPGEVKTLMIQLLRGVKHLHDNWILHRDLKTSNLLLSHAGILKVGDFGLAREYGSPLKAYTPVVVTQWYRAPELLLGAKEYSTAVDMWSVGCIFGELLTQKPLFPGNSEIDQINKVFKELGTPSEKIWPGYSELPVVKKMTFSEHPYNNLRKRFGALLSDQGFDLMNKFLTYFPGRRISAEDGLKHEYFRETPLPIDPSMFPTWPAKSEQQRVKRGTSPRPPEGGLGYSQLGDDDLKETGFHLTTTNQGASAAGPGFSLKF
Nature of the assay: Competitive binding affinity to CDC2L2 (unknown origin) at 10 uM in presence of ATP relative to control. The method in brief: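 In vitro ATP-site competition binding format, run as one member of a diverse 128-kinase profiling panel. Each compound was tested at a single concentration across the whole panel.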

Assay [3] deals with T3, Serine/threonine-protein kinase BRSK2 (Homo sapiens) (UniProt Q8IWQ3).
T3 sequence (whole entry): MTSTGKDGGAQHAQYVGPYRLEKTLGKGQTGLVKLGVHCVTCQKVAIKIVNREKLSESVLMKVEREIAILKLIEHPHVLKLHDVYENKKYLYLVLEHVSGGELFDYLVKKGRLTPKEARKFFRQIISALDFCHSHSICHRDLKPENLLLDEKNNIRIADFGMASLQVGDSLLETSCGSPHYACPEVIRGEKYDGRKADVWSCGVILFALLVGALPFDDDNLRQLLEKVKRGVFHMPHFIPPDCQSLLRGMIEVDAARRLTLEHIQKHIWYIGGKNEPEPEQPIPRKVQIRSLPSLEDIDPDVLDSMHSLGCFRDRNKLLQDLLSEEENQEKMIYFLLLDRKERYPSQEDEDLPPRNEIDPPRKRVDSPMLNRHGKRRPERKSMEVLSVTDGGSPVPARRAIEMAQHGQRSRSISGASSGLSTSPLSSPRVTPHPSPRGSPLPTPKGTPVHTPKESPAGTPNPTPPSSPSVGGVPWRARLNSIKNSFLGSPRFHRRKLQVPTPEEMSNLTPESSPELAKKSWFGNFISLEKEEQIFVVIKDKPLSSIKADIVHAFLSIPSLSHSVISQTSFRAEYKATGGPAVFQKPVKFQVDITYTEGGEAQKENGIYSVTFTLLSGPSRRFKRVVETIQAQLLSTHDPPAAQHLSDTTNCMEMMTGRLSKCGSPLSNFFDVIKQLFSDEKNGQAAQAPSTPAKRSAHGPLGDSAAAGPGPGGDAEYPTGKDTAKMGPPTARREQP
Nature of the assay: Competitive binding affinity to BRSK2 (unknown origin) at 10 uM in presence of ATP relative to control.

Among the data in ChEMBL document CHEMBL2424622, “Development of amino-pyrimidine inhibitors of c-Jun N-terminal kinase (JNK): kinase profiling guided optimization of a 1,2,3-benzotriazole lead” (Bioorg Med Chem Lett, 2013) are inhibition values, retold here.

Where only a bound is given, the exact number is not on record here.

With `O[C@H]1CC[C@H](Nc2nccc(-n3ccc4ccccc43)n2)CC1`, the results for the inhibition in assay [1], in assay [2] and in assay [3] were < 50%, 95% and < 50%, respectively.
For the compound `O[C@H]1CC[C@H](Nc2nccc(-n3nnc4ccccc43)n2)CC1`, the inhibition in assay [1] was < 50%; in assay [2], 100%; in assay [3] it was < 50%.
With `CS(=O)(=O)CCCOc1cccc2c1ccn2-c1ccnc(N[C@H]2CC[C@H](C(=O)N3CCC(O)CC3)CC2)n1`, the inhibition in assay [2] is > 85%.
On to `O[C@H]1CC[C@H](Nc2nccc(-n3ncc4ccccc43)n2)CC1`, for which the results for the inhibition in assay [1], in assay [2] and in assay [3] were 92%, 97% and < 50%, respectively.
In the case of `O[C@H]1CC[C@H](Nc2nccc(-c3n[nH]c4ccccc34)n2)CC1`, the inhibition in assay [1] was found to be 100%; in assay [3], 69%.
